SKKanGAS inh: inhibitors of SKKanGAS S. pyogenes growth in kanamycin (SK-promoter or general growth effect); BacTiter-Glo, 6 h; 300,000 compounds, 1.3% hits; inhibition, % at 7.5 µM;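 active means mean replicate score, as percent of positive control median, at least 50; inconclusive means mean below 50 but one replicate at or above 50; inactive means mean and every replicate below 50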;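 further: strain carries kanamycin resistance gene driven by streptokinase promoter and grows in 40 µg/ml kanamycin; loss of luminescence reflects streptokinase promoter inhibition or plain growth inhibition; 0% = median of DMSO wells and 100% = positive control at its reference dose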
WT yeast gro inh: growth inhibition of WT yeast, mitochondrial fusion screen | mitochondrial fusion phenotypic screen, WT strain | inhibition, % at 10 µM | 190,000 compounds, 2.1% hits | AID 1362; in the data active means inhibition above about 58%; tested in S. cerevisiae
Ins promoter up: MIN6 insulin promoter up-regulation; MIN6 insulin promoter-GFP reporter, high-content imaging; stronger effect = higher value; z-score at 5 µM; 190,000 compounds, 0.3% hits;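 active means z-score above 3 at 5 µM with at least 500 cells counted in the well; inconclusive means wells under 500 cells, flagged as cytotoxic or low count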
Autophagy HCS: modulators of autophagy. MEF GFP-LC3 puncta imaging; test concentration mostly 10 µM. calls only at 10 µM (by protocol). 190,000 compounds, 0.98% hits;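 active means percentage of spot-positive cells more than 3 SD above its plate mean, without a fluorescence outlier flag or 80% toxicity; inconclusive means no clear call, values can overlap the other calls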;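 further: spot-positive cell cutoff set from DMSO-treated cells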
Rad51 HR inh: blocks human Rad51 in homologous recombination. inhibition, % at 10 µM. AID 1385. 200,000 compounds, 0.085% hits. Q06609. hRad51 DNA strand exchange, fluorescence dequenching;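 active means inhibition above 40% at the single screening dose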;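 further: 0% = DMSO control wells and 100% = blanks with heterologous ssDNA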
Target sequence (Q06609 whole entry, looked up): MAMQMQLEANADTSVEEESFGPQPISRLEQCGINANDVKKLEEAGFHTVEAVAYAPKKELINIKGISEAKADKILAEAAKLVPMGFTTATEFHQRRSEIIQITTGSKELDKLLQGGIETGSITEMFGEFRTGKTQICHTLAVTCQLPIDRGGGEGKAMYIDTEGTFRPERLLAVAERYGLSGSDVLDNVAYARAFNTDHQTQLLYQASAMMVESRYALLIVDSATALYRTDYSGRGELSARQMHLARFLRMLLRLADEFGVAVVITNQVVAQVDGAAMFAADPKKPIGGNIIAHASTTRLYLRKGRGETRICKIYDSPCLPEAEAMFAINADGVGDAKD
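material = hRad51 filaments on single-stranded DNA | timing = filaments 15 min 37 °C, then compound 30 min | signal = FRET fluorescence dequenching, excitation 485 nm, emission 520 nm | benchmarks = control wells and blank wells on each plate | evaluation = percent inhibition relative to plate controls and blanks | compound = 10 µM final, single point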
KCC2 mod: modulates chloride dependent transport by human KCC2; Q9H2X9; B-score of Tl+ flux slope (higher = more flux/activation; lower = inhibition) at 10 µM; KCC2 cells, thallium flux FluoZin-2 fluorescence; 190,000 compounds, 2.2% hits; AID 1456;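 active means thallium flux slope and its plate-corrected score both differing from the plate sample mean at a set confidence after two filtering rounds, in either direction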;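 further: slope of fluorescence scaled to starting intensity during 10 to 20 s after thallium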
KCC2 sec1: KCC2 (human) modulation, secondary assay; normalised thallium flux (F/F0 slope) at 10 µM; shares compounds with KCC2 mod; HEK293-KCC2, thallium flux, FluoZin2 fluorescence; stronger effect = higher value; 3,700 compounds, 15% hits; AID 1713;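 active means thallium flux slope above the same plate's solvent-only control mean plus 3 SD; inconclusive means the two replicate wells disagree; inactive means no significant difference from solvent-only control wells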
KCC2 bumet counter: thallium flux despite bumetanide block in KCC2 cells, secondary assay 3. HEK293-KCC2 + bumetanide/ouabain, thallium flux FluoZin2; stronger effect = higher value. normalized thallium flux at 10 µM. 3,700 compounds, 49% hits. shares compounds with KCC2 mod. AID 1714;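 active means thallium entry rate above the same plate's blocked-transporter control wells by more than 3 SD; inconclusive means the two repeat wells disagree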;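 further: raw slope of fluorescence over initial fluorescence between 10 and 20 s after thallium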
KCC2 sec2: confirmation of human KCC2 transport modulators; shares compounds with KCC2 mod; HEK293-KCC2, thallium flux FluoZin2 fluorescence; actives lie on both sides; F/F0 rise rate, 10–20 s post-thallium; normalized thallium flux at 10 µM; 3,700 compounds, 23% hits; AID 1715;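 active means thallium flux slope more than 3 SD above or below the plate's solvent-only control mean, mostly below; inconclusive means the two repeat wells disagreed; inactive means no significant shift from solvent-only controls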;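 further: raw slope with 0.1% DMSO as baseline and bumetanide as block control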
HEK293 Tl flux: parental HEK flux effect, counter-screen; HEK293 parental cells, thallium flux FluoZin2, ouabain; baseline-ratio fluorescence slope, 10–20 s after thallium; thallium flux rate (normalised fluorescence) at 10 µM; AID 1716; shares compounds with KCC2 mod; 3,700 compounds, 46% hits;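 active means thallium flux rate significantly above the same plate's solvent-only control wells, beyond their mean plus 3 SD; inconclusive means the two replicate wells gave conflicting results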
KCC2 retest ouab: confirmation of human KCC2 modulators with ouabain. shares compounds with KCC2 mod. HEK293-KCC2, thallium flux FluoZin2 fluorescence; bidirectional: low = inhibitor, high = activator. raw Tl+ flux slope (below DMSO = inhibition, above = activation) at 10 µM. 3,700 compounds, 48% hits. AID 1717;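 active means thallium flux slope beyond 3 SD from same-plate DMSO control mean in most replicates, usually higher, sometimes lower; inconclusive means repeat tests gave conflicting results; inactive means no significant difference from controls in most replicates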;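 further: slope of initial-normalized fluorescence between seconds 10 and 20 after thallium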
HEK293 Tl flux2: parental HEK flux effect, counter-screen 2; thallium flux slope at 10 µM; 3,700 compounds, 33% hits; shares compounds with KCC2 mod; HEK293 parental, thallium flux FluoZin-2 fluorescence slope; AID 1718;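 active means thallium flux slope above the same plate's solvent-control mean plus 3 SD in both duplicate wells; inconclusive means duplicate wells that disagreed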;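 further: run without ouabain in cells lacking the KCC2 cotransporter; slope of fluorescence scaled to its starting value between 10 and 20 s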
Active calls of the source: *; i = inactive; ? = inconclusive; / = not tested or not shown; + = active, no number; ! = repeats disagree. In the library only some 4.2% were active in any assay of this set; here they are far more common.

SMILES	SKKanGAS inh	WT yeast gro inh	Ins promoter up	Autophagy HCS	Rad51 HR inh	KCC2 mod	KCC2 sec1	KCC2 bumet counter	KCC2 sec2	HEK293 Tl flux	KCC2 retest ouab	HEK293 Tl flux2
CC1C(=O)N2CCCc3cc(S(=O)(=O)N4CCC(C(N)=O)CC4)cc1c32 (centres undefined)	4	/	/	/	/	/	/	/	/	/	/	/
O=C(Cc1cccs1)Nc1ccc(S(=O)(=O)N2CCCC2)cc1	5	16	0.33	i	-14	-3.7*	0.0077	0.006	0.035	0.004	0.02	0.011
O=C(O)CN1C(=O)/C(=C\c2ccccc2OCc2ccc(F)cc2)SC1=S	21	/	/	/	/	/	/	/	/	/	/	/
COc1cc(/C=N/NC(=S)Nc2cccc(S(=O)(=O)N(C)C)c2)ccc1O	-7	2	-0.23	i	/	-3.4*	0.0061	0.0071	0.029	0.0066	0.016*	0.0095
COc1ccc(Nc2nnc(C)c(=O)[nH]2)c(OC)c1	-9	/	-0.01	/	23	0.099	/	/	/	/	/	/
Cc1cccc(CSc2ncnc3nc[nH]c23)c1	1	11	0.08	i	0	-0.26	/	/	/	/	/	/
c1ccc2[nH]c(CSc3nnc(-c4ccncc4)o3)nc2c1	1	7	/	i	3	0.5	/	/	/	/	/	/
COc1cc2nc(=S)n3[nH]c(COc4ccccc4C)nc3c2cc1OC	64*	3	/	i	4	-9.2*	0.0088	0.0059	0.029	0.0061*	0.01*	?
OC1CCN(c2cc(-c3ccccc3)nc3cc(-c4ccc(F)cc4)nn23)CC1	35	-16	-0.8	i	-1	-0.59	/	/	/	/	/	/
CCC(Sc1nc(C)cc(=O)[nH]1)C(=O)Nc1nc(-c2ccccc2)cs1 (centres undefined)	/	-4	0.12	i	2	-5.3*	0.0046	0.0055	0.021*	0.006*	0.012*	0.0097
N#Cc1c(SCC(=O)O)nc(N2CCCCC2)c2c1CCCC2	19	2	0.41	i	-3	-3.2*	0.012	0.0062	0.033	0.0064	0.02	0.011
Cc1cccc(-c2nc(C#N)c(N3CCCCC3)o2)c1	-8	/	/	/	/	/	/	/	/	/	/	/
COc1ccc(C(=O)O)cc1S(=O)(=O)Nc1ccccc1-c1ccccc1	1	/	/	/	/	/	/	/	/	/	/	/
CCC(C)C(N)C(=O)NC(CCC(=O)OCc1ccccc1)C(N)=O (centres undefined)	2	3	0.7	i	2	/	/	/	/	/	/	/
Cc1cc(C)c(S(=O)(=O)N2CCOC2CNC(=O)C(=O)NCCN(C)C)c(C)c1 (centres undefined)	4	/	/	/	/	/	/	/	/	/	/	/
O=C(NC(=S)Nc1ccccc1[N+](=O)[O-])c1ccccc1Cl	30	/	0.72	/	/	19*	?	0.034*	0.035	0.019*	0.03*	0.013*
CC(C)(C)c1cc(C(=O)NNC(=O)c2ccc(C(F)(F)F)cc2)no1	4	/	/	/	-1	64*	0.028*	0.083*	?	0.041*	0.045*	0.022*
Cn1cc(C(=O)C(=O)NC2CCCCC2)c2ccccc21	-2	/	/	/	/	/	/	/	/	/	/	/
COc1ccc(C(=O)CCC(=O)Nc2cccnc2)cc1	-7	-9	0.81	i	-3	-0.0042	/	/	/	/	/	/
O=C(NC(=S)Nc1ccc2c(c1)OCCO2)c1cccc(Br)c1	-1	37	0.4	i	-6	37*	0.0063	0.042*	0.043*	0.046*	0.034*	0.028*
C/C(=N\NC(=O)CNC(=O)c1cccc(F)c1)c1ccc2ccccc2c1	1	/	/	/	/	/	/	/	/	/	/	/
Cc1ccccc1-n1nnnc1SCc1ncc(-c2ccccc2)o1	19	38	-0.93	i	/	-3.4*	0.0068	0.0039	?	?	0.016	0.01
CN(C)CCCN1C(=O)c2oc3ccc(Cl)cc3c(=O)c2C1c1cccnc1 (centres undefined)	0	3	/	/	6	3.7*	0.0094	0.015*	0.034	0.0099*	?	0.011
N#C/C(=N\Nc1ccc(Cl)c(Cl)c1)C(=O)C1CC1	25	/	0.99	/	13	-6*	0.0064	0.0042	0.023*	0.004*	0.012*	0.0074*
CC(C)(C)OC(=O)[C@H](Cc1ccccc1)NC(=O)c1[nH]cnc1C(=O)N[C@@H](Cc1ccccc1)C(=O)OCc1ccccc1	15	/	/	/	/	/	/	/	/	/	/	/
NC(=O)c1ccc(NC(=O)CN2C(=O)NC(c3ccccc3)(c3ccccc3)C2=O)cc1	8	/	/	/	/	/	/	/	/	/	/	/
O=C(c1ccc2c3n(nc2c1)-c1ccccc1CO3)N1CCCCC1	51*	/	0.33	/	-6	-2.5*	0.0069	?	0.032	0.0076	0.02	0.0098
CCOC(=O)C1=C(CS(=O)(=O)c2ccccc2)NC(=O)NC1c1ccccc1 (centres undefined)	3	-2	0.38	i	1	0.17	/	/	/	/	/	/
